What was measured:
[1] = test system: CD11a; assay: Control immunoprecipitation; type: binding, mouse (NOD); conditions: NOD cell lysates; OVA-pep IP, control for KGYY15
[2] = test system: CD11b; assay: Control immunoprecipitation; type: binding, mouse (NOD); conditions: NOD cell lysates; OVA-pep IP, control for KGYY15
[3] = test system: CD18; assay: Control immunoprecipitation; type: binding, mouse (NOD); conditions: NOD cell lysates; OVA-pep IP, control for KGYY15
[4] = test system: CD40; assay: Flow cytometry, surface expression of CD40 after Mn2+ activation; type: cell-based, mouse (NOD, BALB/c)
Method in brief: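 Flow cytometry on unfractionated PBMC from NOD and BALB/c mice ± Mn2+ activation, stained for CD4, CD40, CD18, CD11a and CD11b with isotype controls (1 to 3 × 10^5 cells). CD40 assessed in CD4hi, CD4lo (Th40) and CD4-negative subsets of the lymphocyte gate, read as overall mean fluorescence intensity. Two-tailed t test.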

[5] = test system: CD18; assay: Flow cytometry, surface expression of CD18 after Mn2+ activation; type: cell-based, mouse (NOD, BALB/c)
Method in brief: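 Density-medium-purified PBMC from NOD and BALB/c mice, unactivated or Mn2+-activated, stained for CD4, CD40, CD18, CD11a and CD11b against isotype controls; 1 to 3 × 10^5 cells per stain. Lymphocytes gated as CD4hi, CD4lo (Th40) or CD4-negative, then CD18hi and CD18lo populations scored. One-way ANOVA with Tukey's multiple comparisons test.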

[6] = test system: CD11a; assay: Flow cytometry, surface expression of CD11a after Mn2+ activation; type: cell-based, mouse (NOD, BALB/c)
Method in brief: (§1)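 NOD and BALB/c PBMC, isolated over density medium and used without further purification, were stained with or without Mn2+ activation for CD4, CD40, CD18, CD11a and CD11b, with isotype controls (1 to 3 × 10^5 cells per stain). Flow cytometry, lymphocyte gate split into CD4hi (conventional CD4), CD4lo (Th40) and CD4-negative cells. CD11a or CD11b surface expression compared ± Mn2+.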

[7] = test system: CD11b; assay: Flow cytometry, surface expression of CD11b after Mn2+ activation; type: cell-based, mouse (NOD, BALB/c)
Method in brief: as §1

[8] = test system: CD69; assay: Flow cytometry, surface expression of CD69 after Mn2+ activation; type: cell-based, mouse (NOD, BALB/c); conditions: PBMC and spleen, Mn2+ 30 min
[9] = test system: CD154; assay: Flow cytometry, surface expression of CD154 after Mn2+ activation; type: cell-based, mouse (NOD, BALB/c); conditions: PBMC and spleen, Mn2+ 30 min
[10] = test system: CD25; assay: Flow cytometry, surface expression of CD25 after Mn2+ activation; type: cell-based, mouse (NOD, BALB/c); conditions: PBMC and spleen, Mn2+ 30 min
[11] = biological target: FITC-conjugated mouse KGYY15 (mouse); assay: flow cytometry on cells
[12] = test system: integrin αIIbβ3; conditions: cited from earlier work
[13] = test system: integrin α5β1 (CD49e/CD29); conditions: cited from earlier work
[14] = test system: integrin αMβ2 (CD11b/CD18); conditions: cited from earlier work
[15] = PBMC conventional CD4 T cells, both strains
[16] = PBMC, BALB/c Th40, NOD Th40 and CD4-negative cells
[17] = spleen cells, two mouse strains
[18] = PBMC, any cell type, either strain

Molecule: OVA-peptide: unrelated peptide, the 17-amino-acid OVA (323–339) peptide, control for KGYY15 (KISQAVHAAHAEINEAG; UniProt P01012 323-339, looked up, fragment)
- immunoprecipitation of CD11a (control) [1]: No CD11a, CD11b, or CD18 was immunoprecipitated
- immunoprecipitation of CD11b (control) [2]: No CD11a, CD11b, or CD18 was immunoprecipitated
- immunoprecipitation of CD18 (control) [3]: No CD11a, CD11b, or CD18 was immunoprecipitated

Molecule: [Mn+2] [Mn^2+, manganese divalent ions]
- surface expression of CD40 [4, 15]: did not change surface expression of CD40 or CD18
- percentage of cells expressing CD40 on surface ([4]; PBMC, NOD and BALB/c): did not increase the percentage of cells expressing CD40
- intensity of CD40 surface expression [4, 16]: significantly elevated
- surface expression of CD40 [4, 17]: did not reveal any change
- surface expression of CD18 [5, 15]: did not change surface expression of CD40 or CD18
- CD18hi population [5, 16]: decrease in the CD18^hi population
- CD18lo population [5, 16]: corresponding increase in the CD18^lo population
- surface expression of CD18 [5, 17]: did not reveal any change
- surface expression of CD11a [6, 18]: no change
- surface expression of CD11a [6, 17]: did not reveal any change
- surface expression of CD11b [7, 18]: no change
- surface expression of CD11b [7, 17]: did not reveal any change
- surface expression of CD69 [8]: None of the three molecules was affected
- surface expression of CD154 [9]: None of the three molecules was affected
- surface expression of CD25 [10]: None of the three molecules was affected

Molecule: recombinant CD11b/CD18 (R&D Systems cat# 4047-AM-050) (from UniProt P11215 17-1104; P05107 23-700) (complex)
- percent reduction of KGYY15-FITC staining of NAMALWA cells [11]: 22.7%

Molecule: recombinant CD11a/CD18 (R&D Systems cat# 3868-AV-050) (from UniProt P20701 26-1090; P05107 23-700) (complex)
- percent reduction of KGYY15-FITC staining of NAMALWA cells [11]: 29.4%

B1: CD154: natural CD40-ligand, whole protein (protein, UniProt P27548 112-260, looked up)
CD40 ligand, soluble form: MQRGDEDPQIAAHVVSEANSNAASVLQWAKKGYYTMKSNLVMLENGKQLTVKREGLYYVYTQVTFCSNREPSSQRPFIVGLWLKPSSGSERILLKAANTHSSSQLCEQQSVHLGGVFELQAGASVFVNVTEASQVIHRVGFSSFGLLKL
- binding to integrin [12]: binds
- binding to integrin [13]: binds
- binding to integrin [14]: binds

Reference: paper PMC10141526 (The Journal of Biological Chemistry, 2023)
